Data taken from ChEMBL document CHEMBL3588829, “Dehydro-β-proline Containing α4β1 Integrin Antagonists: Stereochemical Recognition in Ligand-Receptor Interplay” (ACS Med Chem Lett, 2015).

Tests used:
[1] = target: T1, Integrin alpha-4/beta-1 (Homo sapiens, UniProt P05556+P13612); assay: Inhibition of human alpha4beta1 integrin expressed in human Jurkat cells assessed as inhibition of cell adhesion to VCAM-1; assay type: cell-based
How it was run: (§1)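 Cell adhesion inhibition assay, run on Jurkat with VCAM-1, RPMI8866, K562 or SK-MEL-24 cells. Each experiment was run in quadruplicate and repeated at least three times.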

[2] = target: T1, Integrin alpha-4/beta-1; assay: Antagonist activity at human alpha4beta1integrin in human Jurkat cells assessed as reduction of VCAM-1-induced ERK1/2 phosphorylation after 60 mins by Western blot analysis; assay type: cell-based
How it was run: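 Jurkat cells were serum-starved for 16 h in RPMI-1640 with 1% FBS, then preincubated with compound in suspension for 60 min. They were then kept in suspension or plated on VCAM-1-coated wells, with poly-L-lysine as the nonspecific substrate. After 60 min the cells were lysed and Western blotted for pERK1/2 and total ERK1/2. Densitometry normalized pERK1/2 to tERK1/2 (mean ± SEM, n = 6). IC50 came from a separate concentration series.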

[3] = Inhibition of human […] integrin expressed in human Jurkat cells assessed as inhibition of cell adhesion to ICAM1; assay type: cell-based
[4] = target: T2, Integrin alpha-4/beta-7 (Homo sapiens, UniProt P13612+P26010); assay: Inhibition of human alpha4beta7 integrin expressed in human RPMI8866 cells assessed as inhibition of cell adhesion to MadCam1; assay type: cell-based; how it was run: as §1
T2 sequence (P13612 whole entry): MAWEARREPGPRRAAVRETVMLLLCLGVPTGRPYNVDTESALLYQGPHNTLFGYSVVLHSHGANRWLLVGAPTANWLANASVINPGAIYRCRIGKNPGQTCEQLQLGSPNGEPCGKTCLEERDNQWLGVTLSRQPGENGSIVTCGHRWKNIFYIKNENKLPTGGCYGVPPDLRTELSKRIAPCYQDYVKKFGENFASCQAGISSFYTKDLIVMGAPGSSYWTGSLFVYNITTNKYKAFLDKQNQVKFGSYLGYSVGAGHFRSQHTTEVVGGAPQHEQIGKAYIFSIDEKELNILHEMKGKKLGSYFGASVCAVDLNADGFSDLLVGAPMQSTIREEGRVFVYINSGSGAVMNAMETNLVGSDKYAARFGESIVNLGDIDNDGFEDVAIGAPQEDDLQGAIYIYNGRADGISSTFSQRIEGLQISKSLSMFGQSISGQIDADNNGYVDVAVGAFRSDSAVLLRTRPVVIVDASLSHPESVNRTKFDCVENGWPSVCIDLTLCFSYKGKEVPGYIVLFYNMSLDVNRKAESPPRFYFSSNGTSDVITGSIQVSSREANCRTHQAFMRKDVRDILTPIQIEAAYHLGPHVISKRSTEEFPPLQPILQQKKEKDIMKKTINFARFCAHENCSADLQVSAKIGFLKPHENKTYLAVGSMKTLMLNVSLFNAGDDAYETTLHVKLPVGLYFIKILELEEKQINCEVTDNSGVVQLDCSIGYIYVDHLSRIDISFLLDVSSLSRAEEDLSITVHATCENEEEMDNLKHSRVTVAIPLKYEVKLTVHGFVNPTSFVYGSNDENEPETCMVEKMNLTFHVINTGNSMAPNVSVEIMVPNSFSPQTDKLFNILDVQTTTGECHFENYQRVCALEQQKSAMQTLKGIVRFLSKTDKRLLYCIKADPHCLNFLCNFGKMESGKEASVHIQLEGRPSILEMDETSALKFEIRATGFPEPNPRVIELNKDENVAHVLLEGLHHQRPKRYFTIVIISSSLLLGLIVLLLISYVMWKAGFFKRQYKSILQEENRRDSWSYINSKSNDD
T2 sequence (P26010 whole entry): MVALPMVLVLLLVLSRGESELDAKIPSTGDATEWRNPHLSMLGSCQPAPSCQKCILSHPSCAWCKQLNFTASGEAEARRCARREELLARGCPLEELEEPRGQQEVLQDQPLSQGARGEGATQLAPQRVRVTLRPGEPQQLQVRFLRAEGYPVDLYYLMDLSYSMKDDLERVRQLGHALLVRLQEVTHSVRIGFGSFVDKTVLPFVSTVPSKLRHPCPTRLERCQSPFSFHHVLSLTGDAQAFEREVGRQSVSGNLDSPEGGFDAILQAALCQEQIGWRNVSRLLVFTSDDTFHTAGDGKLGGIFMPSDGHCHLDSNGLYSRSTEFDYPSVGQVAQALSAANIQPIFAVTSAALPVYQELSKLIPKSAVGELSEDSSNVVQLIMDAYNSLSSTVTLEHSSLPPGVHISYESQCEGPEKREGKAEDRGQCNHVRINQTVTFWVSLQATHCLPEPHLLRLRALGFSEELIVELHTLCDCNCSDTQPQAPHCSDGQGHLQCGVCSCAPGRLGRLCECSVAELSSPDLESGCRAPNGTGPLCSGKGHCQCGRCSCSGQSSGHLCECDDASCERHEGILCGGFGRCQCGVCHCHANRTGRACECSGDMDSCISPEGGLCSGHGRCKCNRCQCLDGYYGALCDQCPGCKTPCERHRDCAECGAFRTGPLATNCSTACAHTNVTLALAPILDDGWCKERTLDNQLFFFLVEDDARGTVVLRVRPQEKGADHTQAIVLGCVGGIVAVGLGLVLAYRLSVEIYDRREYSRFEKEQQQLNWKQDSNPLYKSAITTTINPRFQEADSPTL

[5] = target: Integrin alpha-5/beta-1 (Homo sapiens, UniProt P05556+P08648); assay: Inhibition of human alpha5beta1 integrin expressed in human K-562 cells assessed as inhibition of cell adhesion to fibronectin; assay type: cell-based, K562; how it was run: as §1
[6] = target: Integrin alpha-V/beta-3 (Homo sapiens, UniProt P05106+P06756); assay: Inhibition of human alphaVbeta3 integrin expressed in human SK-MEL-24 cells assessed as inhibition of cell adhesion to fibronectin
Chain of Integrin alpha-V/beta-3 (P05106 27-788 limits assumed): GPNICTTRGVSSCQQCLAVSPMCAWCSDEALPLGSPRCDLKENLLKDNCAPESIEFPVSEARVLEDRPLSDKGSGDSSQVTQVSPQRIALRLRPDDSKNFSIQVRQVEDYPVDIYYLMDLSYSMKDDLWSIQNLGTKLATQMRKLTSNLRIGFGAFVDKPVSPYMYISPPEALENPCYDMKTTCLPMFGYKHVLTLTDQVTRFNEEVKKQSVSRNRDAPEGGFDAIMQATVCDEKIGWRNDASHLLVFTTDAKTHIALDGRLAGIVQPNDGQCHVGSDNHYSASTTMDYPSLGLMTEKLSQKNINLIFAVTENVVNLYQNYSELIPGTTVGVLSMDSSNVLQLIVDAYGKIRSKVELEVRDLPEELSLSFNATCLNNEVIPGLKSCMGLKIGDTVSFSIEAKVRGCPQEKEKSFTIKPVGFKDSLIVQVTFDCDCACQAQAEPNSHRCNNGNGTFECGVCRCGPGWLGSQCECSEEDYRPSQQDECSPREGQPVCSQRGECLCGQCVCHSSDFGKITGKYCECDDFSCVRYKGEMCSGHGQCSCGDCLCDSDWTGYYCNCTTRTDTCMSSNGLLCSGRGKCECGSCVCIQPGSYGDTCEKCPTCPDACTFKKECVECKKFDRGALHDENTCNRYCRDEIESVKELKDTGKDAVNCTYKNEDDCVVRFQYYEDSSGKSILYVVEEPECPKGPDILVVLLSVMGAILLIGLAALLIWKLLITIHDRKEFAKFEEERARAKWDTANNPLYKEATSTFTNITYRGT
Chain of Integrin alpha-V/beta-3 (P06756 31-889 limits assumed): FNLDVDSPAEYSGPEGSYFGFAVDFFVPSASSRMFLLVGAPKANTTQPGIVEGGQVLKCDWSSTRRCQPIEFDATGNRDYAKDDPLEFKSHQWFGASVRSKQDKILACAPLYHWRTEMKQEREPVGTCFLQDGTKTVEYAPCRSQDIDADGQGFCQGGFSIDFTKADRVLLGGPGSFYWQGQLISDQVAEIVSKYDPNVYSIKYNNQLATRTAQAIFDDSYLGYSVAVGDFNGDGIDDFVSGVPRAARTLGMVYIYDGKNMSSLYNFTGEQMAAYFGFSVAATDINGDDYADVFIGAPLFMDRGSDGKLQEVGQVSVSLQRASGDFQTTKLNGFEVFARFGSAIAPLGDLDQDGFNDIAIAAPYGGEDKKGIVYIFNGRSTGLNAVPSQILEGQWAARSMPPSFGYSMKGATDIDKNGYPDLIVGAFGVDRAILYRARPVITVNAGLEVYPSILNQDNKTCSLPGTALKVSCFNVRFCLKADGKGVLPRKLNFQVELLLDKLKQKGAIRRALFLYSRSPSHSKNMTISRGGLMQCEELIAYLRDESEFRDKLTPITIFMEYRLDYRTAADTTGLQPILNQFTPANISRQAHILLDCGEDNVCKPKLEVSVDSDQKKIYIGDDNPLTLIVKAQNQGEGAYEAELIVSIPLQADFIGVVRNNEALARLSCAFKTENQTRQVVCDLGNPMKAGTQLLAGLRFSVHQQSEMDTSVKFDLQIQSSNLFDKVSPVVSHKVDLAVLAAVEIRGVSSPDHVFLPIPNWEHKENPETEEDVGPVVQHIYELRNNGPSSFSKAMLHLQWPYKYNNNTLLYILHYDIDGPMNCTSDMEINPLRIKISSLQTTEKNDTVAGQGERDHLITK
Chain of Integrin alpha-V/beta-3 (P06756 891-1048 limits assumed): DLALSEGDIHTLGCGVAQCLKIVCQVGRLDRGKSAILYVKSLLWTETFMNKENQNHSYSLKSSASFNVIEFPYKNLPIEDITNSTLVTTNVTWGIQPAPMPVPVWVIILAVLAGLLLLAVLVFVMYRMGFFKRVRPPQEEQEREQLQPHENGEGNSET

T1 sequence (P05556 whole entry, one chain of several): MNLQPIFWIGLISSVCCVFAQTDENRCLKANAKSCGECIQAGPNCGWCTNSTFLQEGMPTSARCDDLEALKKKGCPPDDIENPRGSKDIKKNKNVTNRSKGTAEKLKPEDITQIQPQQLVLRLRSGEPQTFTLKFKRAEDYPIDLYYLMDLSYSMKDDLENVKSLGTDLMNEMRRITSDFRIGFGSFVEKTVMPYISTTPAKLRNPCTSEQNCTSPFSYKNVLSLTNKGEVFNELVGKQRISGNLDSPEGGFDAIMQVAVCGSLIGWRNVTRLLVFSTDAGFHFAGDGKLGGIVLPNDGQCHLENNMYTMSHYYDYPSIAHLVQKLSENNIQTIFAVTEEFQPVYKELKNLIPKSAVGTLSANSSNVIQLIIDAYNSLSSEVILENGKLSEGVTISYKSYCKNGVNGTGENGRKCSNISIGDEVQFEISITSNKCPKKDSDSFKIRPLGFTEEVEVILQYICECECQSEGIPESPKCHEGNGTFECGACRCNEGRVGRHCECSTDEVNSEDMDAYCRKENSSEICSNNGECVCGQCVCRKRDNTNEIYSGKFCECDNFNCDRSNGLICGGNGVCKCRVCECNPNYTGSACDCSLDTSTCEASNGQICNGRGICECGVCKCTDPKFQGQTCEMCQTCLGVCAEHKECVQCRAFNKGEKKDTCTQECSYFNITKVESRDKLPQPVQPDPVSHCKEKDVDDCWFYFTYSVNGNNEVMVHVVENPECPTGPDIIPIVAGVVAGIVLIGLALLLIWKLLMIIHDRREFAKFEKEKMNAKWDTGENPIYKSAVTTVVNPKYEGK
Chain of Integrin alpha-5/beta-1 (P05556 21-798 limits assumed): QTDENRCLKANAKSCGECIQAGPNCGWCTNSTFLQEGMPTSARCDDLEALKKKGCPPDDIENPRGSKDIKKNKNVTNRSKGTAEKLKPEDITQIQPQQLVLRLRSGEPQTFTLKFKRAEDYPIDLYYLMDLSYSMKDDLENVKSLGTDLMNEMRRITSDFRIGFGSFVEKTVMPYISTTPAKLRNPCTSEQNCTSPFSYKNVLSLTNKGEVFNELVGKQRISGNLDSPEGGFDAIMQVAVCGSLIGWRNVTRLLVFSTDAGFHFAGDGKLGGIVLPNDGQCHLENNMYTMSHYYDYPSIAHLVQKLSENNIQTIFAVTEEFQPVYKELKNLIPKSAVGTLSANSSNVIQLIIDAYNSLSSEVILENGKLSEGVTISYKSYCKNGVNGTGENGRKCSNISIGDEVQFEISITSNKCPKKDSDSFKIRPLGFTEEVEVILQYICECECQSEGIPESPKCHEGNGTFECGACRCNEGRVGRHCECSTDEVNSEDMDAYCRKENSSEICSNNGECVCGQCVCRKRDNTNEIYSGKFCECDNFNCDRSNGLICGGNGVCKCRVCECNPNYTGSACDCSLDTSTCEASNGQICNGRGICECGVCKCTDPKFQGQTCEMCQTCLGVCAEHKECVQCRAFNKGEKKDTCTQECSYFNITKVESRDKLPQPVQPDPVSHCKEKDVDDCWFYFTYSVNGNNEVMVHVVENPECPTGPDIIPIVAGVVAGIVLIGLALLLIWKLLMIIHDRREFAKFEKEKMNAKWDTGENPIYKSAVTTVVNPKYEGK
Chain of Integrin alpha-5/beta-1 (P08648 42-894 limits assumed): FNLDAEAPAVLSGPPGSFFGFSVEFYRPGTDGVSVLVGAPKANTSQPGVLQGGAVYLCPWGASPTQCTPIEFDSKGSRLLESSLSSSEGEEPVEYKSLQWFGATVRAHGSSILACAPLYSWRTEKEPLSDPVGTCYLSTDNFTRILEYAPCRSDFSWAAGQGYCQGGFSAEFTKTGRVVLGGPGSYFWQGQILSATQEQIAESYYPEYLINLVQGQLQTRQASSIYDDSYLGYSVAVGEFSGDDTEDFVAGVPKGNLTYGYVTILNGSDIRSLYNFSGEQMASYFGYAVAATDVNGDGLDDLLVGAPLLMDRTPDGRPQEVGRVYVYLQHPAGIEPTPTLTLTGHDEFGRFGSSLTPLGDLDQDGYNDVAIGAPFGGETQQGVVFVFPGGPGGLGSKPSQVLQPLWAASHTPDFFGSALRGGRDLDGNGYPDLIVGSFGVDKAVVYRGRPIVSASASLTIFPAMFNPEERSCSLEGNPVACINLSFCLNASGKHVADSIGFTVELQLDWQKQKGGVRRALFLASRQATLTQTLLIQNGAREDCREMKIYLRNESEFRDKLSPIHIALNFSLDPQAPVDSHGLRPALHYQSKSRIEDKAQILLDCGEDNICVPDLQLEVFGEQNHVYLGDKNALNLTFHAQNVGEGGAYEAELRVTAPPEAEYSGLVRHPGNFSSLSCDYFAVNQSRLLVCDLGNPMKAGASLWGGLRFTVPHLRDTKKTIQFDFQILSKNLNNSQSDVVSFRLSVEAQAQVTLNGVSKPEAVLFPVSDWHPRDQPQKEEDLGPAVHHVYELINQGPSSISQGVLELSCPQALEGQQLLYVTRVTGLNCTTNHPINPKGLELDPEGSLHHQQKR
Chain of Integrin alpha-5/beta-1 (P08648 895-1049 limits assumed): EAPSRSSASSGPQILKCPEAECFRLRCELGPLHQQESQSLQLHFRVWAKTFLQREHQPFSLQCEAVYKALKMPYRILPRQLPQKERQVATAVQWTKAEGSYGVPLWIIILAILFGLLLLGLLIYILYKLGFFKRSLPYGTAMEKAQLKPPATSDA

Compound | IC50 [1] [nM] | IC50 [2] [nM] | IC50 [3] [nM] | IC50 [4] [nM] | IC50 [5] [nM] | IC50 [6] [nM]
Cc1ccccc1NC(=O)N1CC=C(C(=O)NCc2ccc(NC(=O)CC(=O)O)cc2)[C@H]1C(C)C | 250 | – | – | – | – | –
Cc1ccccc1NC(=O)Nc1ccc(CNC(=O)C2=CCN(C(=O)CC(=O)O)[C@H]2C(C)C)cc1 | > 1000 | – | – | – | – | –
Cc1ccccc1NC(=O)Nc1ccc(CNC(=O)C2=CCN(C(=O)CC(=O)O)[C@@H]2C(C)C)cc1 | 10 | 10 | > 1000 | 270 | > 1000 | > 1000
Cc1ccccc1NC(=O)Nc1ccc(CNC(=O)C2=CCN(C(=O)CC(=O)O)[C@@H]2C2CCCCC2)cc1 | 62 | 131 | > 1000 | 343 | > 1000 | > 1000

The next lines start with the values.

IC50 [1] [nM] | IC50 [2] [nM] | IC50 [3] [nM] | IC50 [4] [nM] | IC50 [5] [nM] | IC50 [6] [nM] | Compound
110 | – | – | – | – | – | Cc1ccccc1NC(=O)N1CC=C(C(=O)NCc2ccc(NC(=O)CC(=O)O)cc2)[C@@H]1C(C)C
> 1000 | – | – | – | – | – | Cc1ccccc1NC(=O)Nc1ccc(CNC(=O)C2=CCN(C(=O)CC(=O)O)[C@H]2C2CCCCC2)cc1
